The target in one assay is Albumin (Bos taurus, UniProt P02769). Kind of assay: Inhibition of glycation of bovine serum albumin assessed as advanced glycated end product measured after 7 days by spectrofluorimeter in presence of glucose anhydrous.
Albumin, sequence (P02769 whole entry): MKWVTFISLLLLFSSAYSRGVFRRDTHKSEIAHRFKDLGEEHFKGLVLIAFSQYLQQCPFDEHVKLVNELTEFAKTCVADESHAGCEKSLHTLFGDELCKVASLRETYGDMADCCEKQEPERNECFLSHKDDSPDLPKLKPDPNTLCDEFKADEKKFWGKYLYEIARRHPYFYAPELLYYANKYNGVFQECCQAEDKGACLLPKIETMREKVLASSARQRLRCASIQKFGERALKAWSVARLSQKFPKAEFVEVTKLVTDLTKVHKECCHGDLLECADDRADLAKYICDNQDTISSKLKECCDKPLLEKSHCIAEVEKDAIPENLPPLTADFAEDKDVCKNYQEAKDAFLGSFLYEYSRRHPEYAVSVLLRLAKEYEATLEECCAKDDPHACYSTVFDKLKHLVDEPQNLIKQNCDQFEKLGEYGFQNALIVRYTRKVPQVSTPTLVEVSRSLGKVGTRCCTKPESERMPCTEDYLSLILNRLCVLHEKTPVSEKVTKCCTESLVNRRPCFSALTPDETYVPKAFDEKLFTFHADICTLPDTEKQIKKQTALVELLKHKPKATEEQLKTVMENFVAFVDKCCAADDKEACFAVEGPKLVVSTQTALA
Details: not given; call rule not given here
In a few lines: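 BSA (10 mg/mL) incubated with anhydrous glucose (50 mg/mL) in 67 mM sodium phosphate buffer, pH 7.4, containing 3 mM sodium azide; compounds dissolved in DMSO. Incubation 37 °C for 7 days. Then 100% trichloroacetic acid added and the mixture centrifuged at 15,000 rpm, 4 min, 4 °C. A PBS, pH 10, was also prepared.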
As for `CC(C)(C)OC(=O)NCC(=O)N1CCC(c2noc3cc(F)ccc23)CC1`, the IC50 entry is given as “Not Active”. With `O=C(CNC(=S)Nc1ccc(Cl)cc1)N1CCC(c2noc3cc(F)ccc23)CC1`, the IC50 entry is on record as “Not Active”. `O=C(CNC(=S)Nc1cccc(Cl)c1)N1CCC(c2noc3cc(F)ccc23)CC1`: the IC50 entry is recorded as “Not Active”. For the compound `CC(C)(C)OC(=O)N1CCCC1C(=O)N1CCC(c2noc3cc(F)ccc23)CC1` (stereo not given), the concentration for half-maximal inhibition (IC50) entry is on record as “Not Active”.

The same assay, now with this note: read-out: IC50.
For `O=C(C1CCCN1C(=O)Nc1cccc(F)c1)N1CCC(c2noc3cc(F)ccc23)CC1` (stereo not given), the IC50 stood at 117 µM. On the same count and under the same terms, then `O=C(C1CCCN1C(=S)Nc1ccc(Cl)cc1)N1CCC(c2noc3cc(F)ccc23)CC1` (stereo not given), with 59.4 µM; and `O=C(NCC(=O)N1CCC(c2noc3cc(F)ccc23)CC1)Nc1ccc(F)cc1`, with 75.8 µM.

For `COc1ccccc1NC(=S)NCC(=O)N1CCC(c2noc3cc(F)ccc23)CC1`, the IC50 came to 4.1 µM.

Turning to `O=C(C1CCCN1C(=S)Nc1ccccc1Br)N1CCC(c2noc3cc(F)ccc23)CC1` (stereo not given), the half-maximal inhibitory concentration (IC50) is 7.8 µM.

As for `O=C(CNC(=S)Nc1cccc(Br)c1)N1CCC(c2noc3cc(F)ccc23)CC1`, the IC50 came to 4.9 µM. On to `O=C(C1CCCN1C(=O)Nc1ccc(Cl)cc1)N1CCC(c2noc3cc(F)ccc23)CC1` (stereo not given), for which the half-inhibitory concentration (IC50) was found to be 60.3 µM. On to `COc1ccccc1NC(=S)N1CCCC1C(=O)N1CCC(c2noc3cc(F)ccc23)CC1` (stereo not given), for which the IC50 amounted to 5.2 µM.

Consider `O=C(C1CCCN1C(=S)Nc1cccc(Cl)c1)N1CCC(c2noc3cc(F)ccc23)CC1` (stereo not given), for which the IC50 was found to be 126 µM. Turning to `O=C(CNC(=S)Nc1ccc(F)cc1)N1CCC(c2noc3cc(F)ccc23)CC1`, the IC50 was found to be 70.3 µM.

Turning to `C[C@@H]1O[C@@H](OC[C@H]2O[C@@H](Oc3c(-c4ccc(O)c(O)c4)oc4cc(O)cc(O)c4c3=O)[C@H](O)[C@@H](O)[C@@H]2O)[C@H](O)[C@H](O)[C@H]1O` [RUTIN], the half-inhibitory concentration (IC50) stood at 41.9 µM. On the same count and under the same terms, with `O=C(C1CCCN1C(=O)Nc1ccccc1F)N1CCC(c2noc3cc(F)ccc23)CC1` (stereo not given) the figure was 54.8 µM; with `COc1cccc(NC(=O)NCC(=O)N2CCC(c3noc4cc(F)ccc34)CC2)c1`, 21.1 µM; with `O=C(C1CCCN1C(=O)Nc1cccc(Br)c1)N1CCC(c2noc3cc(F)ccc23)CC1` (stereo not given), 6.9 µM. Turning to `COc1ccccc1NC(=O)NCC(=O)N1CCC(c2noc3cc(F)ccc23)CC1`, the IC50 amounted to 20.2 µM. As to `O=C(C1CCCN1C(=S)Nc1ccccc1)N1CCC(c2noc3cc(F)ccc23)CC1` (stereo not given), the IC50 amounted to 295 µM. With `O=C(NCC(=O)N1CCC(c2noc3cc(F)ccc23)CC1)Nc1ccccc1`, the IC50 is 390 µM. On the same count and under the same terms, then `COc1ccccc1NC(=O)N1CCCC1C(=O)N1CCC(c2noc3cc(F)ccc23)CC1` (stereo not given), with 30.6 µM; and `O=C(C1CCCN1C(=S)Nc1ccccc1F)N1CCC(c2noc3cc(F)ccc23)CC1` (stereo not given), with 7.8 µM.

As for `O=C(NCC(=O)N1CCC(c2noc3cc(F)ccc23)CC1)Nc1ccc(Br)cc1`, the IC50 is 8.5 µM. Turning to `COc1cccc(NC(=O)N2CCCC2C(=O)N2CCC(c3noc4cc(F)ccc34)CC2)c1` (stereo not given), the IC50 was determined as 33.4 µM. Take `COc1ccc(NC(=O)NCC(=O)N2CCC(c3noc4cc(F)ccc34)CC2)cc1`: the IC50 turned out to be 19.5 µM. For `O=C(C1CCCN1C(=S)Nc1cccc(Br)c1)N1CCC(c2noc3cc(F)ccc23)CC1` (stereo not given), the IC50 came to 4.7 µM. Same read-out and setting: with `COc1ccc(NC(=S)NCC(=O)N2CCC(c3noc4cc(F)ccc34)CC2)cc1` the figure was 3.6 µM; with `O=C(C1CCCN1C(=O)Nc1ccc(Br)cc1)N1CCC(c2noc3cc(F)ccc23)CC1` (stereo not given), 6.8 µM; with `O=C(CNC(=S)Nc1ccccc1F)N1CCC(c2noc3cc(F)ccc23)CC1`, 9.1 µM. On the same count and under the same terms, with `COc1ccc(NC(=O)N2CCCC2C(=O)N2CCC(c3noc4cc(F)ccc34)CC2)cc1` (stereo not given) the figure was 22.1 µM; with `COc1cccc(NC(=S)NCC(=O)N2CCC(c3noc4cc(F)ccc34)CC2)c1`, 15.3 µM; with `O=C(C1CCCN1C(=O)Nc1ccc(F)cc1)N1CCC(c2noc3cc(F)ccc23)CC1` (stereo not given), 76.1 µM. Still for that read-out and setting: then `O=C(NCC(=O)N1CCC(c2noc3cc(F)ccc23)CC1)Nc1cccc(Br)c1`, with 9.3 µM; and `O=C(NCC(=O)N1CCC(c2noc3cc(F)ccc23)CC1)Nc1cccc(F)c1`, with 100 µM. Turning to `O=C(CNC(=S)Nc1ccccc1Br)N1CCC(c2noc3cc(F)ccc23)CC1`, the IC50 turned out to be 6.3 µM. `O=C(C1CCCN1C(=S)Nc1ccc(F)cc1)N1CCC(c2noc3cc(F)ccc23)CC1` (stereo not given): the IC50 is 70.9 µM.

As to `O=C(C1CCCN1C(=O)Nc1ccccc1)N1CCC(c2noc3cc(F)ccc23)CC1` (stereo not given), the IC50 came out at 340 µM. For `O=C(NCC(=O)N1CCC(c2noc3cc(F)ccc23)CC1)Nc1ccccc1F`, the IC50 was 55.5 µM. Same read-out and setting: then `COc1ccc(NC(=S)N2CCCC2C(=O)N2CCC(c3noc4cc(F)ccc34)CC2)cc1` (stereo not given), with 3.9 µM; and `O=C(C1CCCN1C(=O)Nc1cccc(Cl)c1)N1CCC(c2noc3cc(F)ccc23)CC1` (stereo not given), with 145 µM.

As for `O=C(NCC(=O)N1CCC(c2noc3cc(F)ccc23)CC1)Nc1cccc(Cl)c1`, the IC50 came to 144 µM. For `O=C(NCC(=O)N1CCC(c2noc3cc(F)ccc23)CC1)Nc1ccc(Cl)cc1`, the IC50 worked out at 83.9 µM. As for `COc1cccc(NC(=S)N2CCCC2C(=O)N2CCC(c3noc4cc(F)ccc34)CC2)c1` (stereo not given), the 50% inhibitory concentration (IC50) amounted to 20.5 µM.

Regarding `O=C(CNC(=S)Nc1ccccc1)N1CCC(c2noc3cc(F)ccc23)CC1`, the IC50 was 380 µM.

By IC50 is commonly meant the point on the concentration scale where inhibition reaches its midpoint.
